Screens (PubChem)
Sampled rows, rich in hits. Any-hit rate of the full collection: about 2.6%.
Vif inh: HIV Vif self-association inhibitors, primary screen, imaging, HEK293T, single point | inhibition, % at 7.49 µM | HEK293T cells, Vif self-association by quenched fluorescence, 24 h | 340,000 compounds, 0.35% hits; in the data active means inhibition above about 50%, passing the limit was not always enough
Ecoli rRNA inh: reduced GFP signal of wild-type E. coli, primary screen, bacterial rRNA inhibitor project, GFP/RFP fluorescence, OD600, single point | E. coli WT GFP vs humanized-ribosome RFP mutants, 24 h; active compounds read low; DMSO median 0, no signal -100 | GFP signal change (wild-type ribosome), % (no concentration beside the values) | 350,000 compounds, 1.6% hits | AID 720706, 2013;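 active means significant combined selectivity score with lowered wild-type GFP, culture density cut under 30%, mutant RFP and density less affected; inactive means any of these conditions unmet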
miR-122 sensor: miR-122 Renilla sensor signal increase in Huh7, primary screen, miR-122 inhibitor project, cell-based, single point, plate reader; Huh7 miR-122 Renilla luciferase sensor, 48 h; neutral wells = 0, positive control = 100; activation (reporter increase), % at 12.5 µM; 340,000 compounds, 0.3% hits; AID 602342, 2012;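 active means mean replicate activation score at least 90 and every replicate individually at or above 90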;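 further: higher luciferase means less miR-122 activity so hits act as miR-122 inhibitors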
FN deposit inh: inhibitors of fibronectin matrix deposition, primary screen, AH1F cells, Alexa488-fibronectin fluorescence, plate reader; 350,000 compounds, 0.086% hits; AH1F fibroblasts, overnight; inhibition, % at 12.6 µM;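 active means mean inhibition across replicates of 30% or more, regardless of how many single replicates reach that level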
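material = AH1F fibroblast monolayer depositing Alexa488-labelled fibronectin into matrix | amount = 10000 AH1F cells/well | buffer or medium = DMEM plus 2% serum, read in PBS | incubation = 1 h cell adhesion before compound, then overnight fibronectin incubation | detection = fluorescence at 485 nm excitation, 525 nm emission | evaluation = percent inhibition as loss of matrix-bound fibronectin fluorescence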
S100A4 MyoIIA: inhibitors of S100A4-myosin IIA peptide binding, primary screen, biochemical, fluorescence polarization, TAMRA-MyoIIA peptide | inhibition, % at 10.7 µM | 360,000 compounds, 0.14% hits | AID 652163, 2013;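 active means mean inhibition of at least 70% across replicates, with every replicate also reaching that level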
Target sequence (P26447 whole entry, looked up): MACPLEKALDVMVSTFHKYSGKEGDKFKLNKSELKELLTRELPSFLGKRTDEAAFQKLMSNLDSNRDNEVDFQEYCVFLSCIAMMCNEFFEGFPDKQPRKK
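assay system = human S100A4 monomer with TAMRA-labelled myosin IIA peptide | also added = labelled myosin peptide probe, 5 nM | incubation = 5 min between mix addition and reading | control set = DMSO and TFP controls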
HIV Env fusion: inhibitors of HIV-1 Env-driven cell-cell fusion, primary screen, HeLa-JRFL effector, CEM21 target cells, luciferase; inhibition, % at 12.3 µM; 360,000 compounds, 1.1% hits; AID 651610, 2012;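 active means mean replicate inhibition score of at least 50 and every replicate individually at or above 50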
Numbers stand for hits; – = inactive; ? = inconclusive; · = no result shown; [ ] = dose if it differs, or a comment.

SMILES	Vif inh	Ecoli rRNA inh	miR-122 sensor	FN deposit inh	S100A4 MyoIIA	HIV Env fusion
O=C(C[C@H]1CC[C@H]2[C@@H](COC[C@H](O)CN2Cc2nccs2)O1)NCc1ccccc1F	·	–	–	–	–	·
COc1cc2ccc(=O)oc2c(O)c1OCC=C(C)C	–	-20.8	–	–	–	·
S=C(Nc1ccc(Cl)cc1)c1nc2ccccc2[nH]1	–	·	–	–	·	59
Cn1c(C(=O)N2CCN(c3nc4ccccc4s3)CC2)cc2sccc21	–	·	–	–	·	71
C[C@H](CO)N1C[C@H](C)[C@H](CN(C)S(=O)(=O)c2ccc(Cl)cc2)Oc2ccc(NC(=O)C3CCCCC3)cc2CC1=O	·	–	–	·	–	63.2[16.7 µM]
COc1ccc([Si](C)(C)[C@@H]2[C@@H](CCO)O[C@]3(C(=O)N(Cc4ccccc4)c4ccc(N5C(=O)c6cccc7cccc5c67)cc43)[C@H]2C)cc1	·	·	·	·	–	64[16.7 µM]
CC(C)CCn1c(N)c(S(=O)(=O)c2cccs2)c2nc3ccccc3nc21	–	–	–	·	–	·
COc1cccc(CNc2nc3cc(-c4ccccc4)sc3c(=O)n2C)c1OC	–	–	–	–	–	66.4
O=S(=O)(NCc1ccccc1)c1ccc(Cl)c(S(=O)(=O)NCc2ccccc2)c1	–	·	106	·	·	–
C/C=C/c1ccc(OCCOCCNCc2ccccc2)c(OC)c1	–	–	·	–	–	89.4
Cc1ccc(S(=O)(=O)Nc2ccc3c(c2)C(=O)N([C@H](C)CO)C[C@@H](C)[C@@H](CN(C)S(=O)(=O)c2c(C)noc2C)OCCCC[C@H](C)O3)cc1	·	–	–	–	–	–
C=CCn1c(SCC(=O)c2ccc(O)c(O)c2)nnc1-c1cccc(C)c1	–	-27	–	–	–	–
CC(C)(C)OC(=O)NCCC(=O)N/N=C/c1cccc2cccnc12	–	-16	–	–	–	–
C[C@@H]1CN([C@@H](C)CO)C(=O)c2cccc(NS(=O)(=O)c3ccccc3)c2O[C@H]1CN(C)Cc1ccc(C(F)(F)F)cc1	·	–	–	·	–	·
COc1ccc(S(=O)(=O)N(C)CC(=O)N2CCOCC2)cc1	–	–	–	–	–	–
COc1ccc(-c2csc(NC(=O)CS(=O)(=O)c3ccccc3)n2)cc1OC	–	–	–	–	–	–
CN(C)c1ccc(C=Cc2ccnc3c(O)cccc23)cc1	51	–	–	–	–	–
C[C@@H]1CN([C@@H](C)CO)C(=O)c2cc(C3=CCCC3)cnc2O[C@H]1CN(C)C(=O)c1ccncc1	·	–	–	–	–	–
O=C(Oc1cccnc1)c1ccco1	–	·	–	–	·	–
Cc1noc(C)c1S(=O)(=O)Nc1ccc2c(c1)C(=O)N([C@H](C)CO)C[C@H](C)[C@H](CN(C)S(=O)(=O)c1ccccc1)OCCCC[C@H](C)O2	·	–	–	–	–	–
C[C@H]1CN(C)C(=O)c2cccc(N)c2O[C@H]1CN(C)C(=O)OC(C)(C)C	·	–	·	–	·	·
c1ccc(-c2ccc3c(n2)CCCN3Cc2ccccn2)cc1	·	–	·	–	–	61
C[C@H](CO)N1C[C@H](C)[C@@H](CN(C)C(=O)[C@H]2CCCN2C)OCc2ccccc2-c2c(n(C)c3ccccc23)C1=O	·	–	·	–	·	·
Cc1c(OC(C(=O)O)c2ccccc2)ccc2c(-c3ccccc3)cc(=O)oc12 (stereo not given)	–	-24.8	–	–	–	–
Cc1cc(C)c2sc(N(CCN(C)C)C(=O)c3c(F)cccc3F)nc2c1	–	-37	–	–	–	–
SMILES	Vif inh	Ecoli rRNA inh	miR-122 sensor	FN deposit inh	S100A4 MyoIIA	HIV Env fusion
Cc1ccc(Nc2cc(=O)[nH]c(=O)[nH]2)cc1C	56.8	–	–	–	–	–
CCCCCCCCN1N=N[C@H]2[C@H]1[C@@H]1C[C@H]2N(C(=O)OC(C)(C)C)O1	–	-31.9	–	–	–	–
Cc1cccc(NC(=S)N/N=C/c2ccc([N+](=O)[O-])s2)c1	–	·	–	–	·	105
COc1cc(C(CCN2CCCCC2)c2c(OC)cc(OC)c3c(-c4ccccc4)cc(=O)oc23)cc(OC)c1OC (stereo not given)	·	–	–	30	–	–
O=C(NC1CCCCC1)c1ccc([N+](=O)[O-])o1	–	·	–	·	·	·
COc1cc(NS(=O)(=O)c2ccc(NC(=S)NC(=O)c3ccco3)cc2)nc(OC)n1	–	–	243	–	–	–
COC(=O)Cn1c(=O)c2c(nc3n2CC(C)CN3Cc2ccccc2)n(C)c1=O (stereo not given)	–	–	·	–	–	–
CCOc1ccc(OCC)c(NC(=O)CN2CCN(c3cccc(C)c3)CC2)c1	–	·	–	·	·	·
O=C(C[C@H]1C=C[C@@H](NC(=O)Cc2ccccn2)[C@@H](CO)O1)NCCc1ccccc1	·	–	·	·	–	·
CC(=O)N1[C@@H]2CN(C(=O)NC(C)C)C[C@H]1C2c1ccccc1 (stereo not given in full)	·	–	·	–	·	·
Cc1cccc(NC(=O)CSc2nc3ccccc3nc2N2CC(C)OC(C)C2)c1 (stereo not given)	–	–	–	–	–	·
Cc1ccc(CNC(=O)CCCCCNc2nc(=S)[nH]c3ccccc23)cc1	·	–	·	–	–	–
O=C(COC(=O)c1ccc([N+](=O)[O-])o1)Nc1cccc(S(=O)(=O)N2CCCCC2)c1	–	–	–	–	–	–
C=CCN1C(=O)[C@]2(O[C@H](CCn3cc(CCO)nn3)[C@@H]([Si](C)(C)c3ccc(OC)cc3)[C@@H]2C)c2cc(N3C(=O)c4cccc5cccc3c45)ccc21	·	·	·	·	–	70[16.7 µM]
COC(=O)c1cn(CCNC(=O)[C@H](Cc2ccccc2)NS(=O)(=O)c2ccc(C)cc2)nn1	·	·	·	·	–	–
C[C@@H]1CN([C@H](C)CO)S(=O)(=O)c2ccc(-c3cncnc3)cc2O[C@@H]1CN(C)C(=O)c1ccc2c(c1)OCO2	·	–	–	–	–	–
CCCCc1cc(=O)oc2cc(C)cc(OCC(=O)N3CCC(C(=O)O)(c4ccccc4)CC3)c12	?	-12.6	–	·	–	·
O=C1CCCC2=C1C(c1ccc(Cl)cc1)C1C(=O)c3ccccc3C1=N2 (stereo not given)	–	·	–	–	·	59.5
CCOc1ccc(NS(=O)(=O)c2ccc(NC(=S)NC(=O)C(C)C)cc2)cc1	–	·	115.1	·	·	·
O=S(=O)(Nc1ccc2cn[nH]c2c1)c1ccc(Cl)cc1	–	·	–	·	·	·
C[C@H]1CN([C@@H](C)CO)C(=O)Cc2cc(NC(=O)CCCCCC(=O)Nc3ccccc3N)ccc2O[C@@H]1CN(C)S(=O)(=O)c1cccs1	·	–	–	–	·	–
COc1cc(NC(=O)CCCOc2ccc(Cl)cc2Cl)c(C(=O)O)cc1OC	–	-31	–	–	–	–
CCSC1=NCCN1S(=O)(=O)c1ccc2ccccc2c1	–	-30	·	–	–	–
